MDM2 E3 inh – Mdm2 E3 ligase (human) inhibition. Q00987. cell-based MDM2 ubiquitination luciferase reporter, 2 h; 0 = plate control, 100 = twice control, blank-subtracted. signal enhancement, % at 5 µM. 0.11% of 210,000 active. AID 1230;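 active = signal enhancement of 30% or more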;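 also: luminescence tracks abundance of the self-degrading MDM2-luciferase fusion protein; higher signal means inhibition of MDM2 E3 ligase activity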
Target sequence (Q00987 whole entry, looked up, the tested form may be a part): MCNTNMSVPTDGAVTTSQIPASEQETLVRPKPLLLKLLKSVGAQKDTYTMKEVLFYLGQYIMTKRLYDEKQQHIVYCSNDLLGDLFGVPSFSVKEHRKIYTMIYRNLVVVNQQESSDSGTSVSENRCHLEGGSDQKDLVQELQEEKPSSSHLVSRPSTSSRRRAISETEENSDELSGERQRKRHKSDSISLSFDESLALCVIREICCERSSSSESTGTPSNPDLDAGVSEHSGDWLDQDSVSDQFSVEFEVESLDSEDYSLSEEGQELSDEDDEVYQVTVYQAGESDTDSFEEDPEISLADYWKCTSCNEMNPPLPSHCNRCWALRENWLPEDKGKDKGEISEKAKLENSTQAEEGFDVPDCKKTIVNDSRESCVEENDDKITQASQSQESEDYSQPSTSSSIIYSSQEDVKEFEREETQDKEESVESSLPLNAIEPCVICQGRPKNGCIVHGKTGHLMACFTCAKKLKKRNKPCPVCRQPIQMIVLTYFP
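Material: stable MDM2–luciferase fusion reporter cells / Quantity: 2000 cells/well / Dosing: single 5 µM compound dose, 0.2% final DMSO / Buffer or medium: DMEM / Schedule: 4 h cell settling then 2 h compound exposure, 37 °C / Detection: luminescence with SteadyLite reagent, 15 min at room temperature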
RAM inhibit – yeast RAM network inhibition; inhibition, % at 50 µM; S. cerevisiae dse1pr::URA3 reporter, 5-FOA growth OD615, 2 d; analog-sensitive cbk1-as2 kinase mutant strain; AID 868; 1.8% of 190,000 active;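 active = inhibition above a set limit, 3 SD over mean compound inhibition, cut at about 8.4% in these data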;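 also: 0% = DMSO-only wells with no growth and 100% = 10 µM 1-NA-PP1 full growth; inhibition rescues growth on 5-FOA so higher OD means more RAM inhibition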
Yeast growth inh – chemicals that inhibit yeast BB579 growth in restrictive medium (lifespan-shortening candidates); 0.51% of 140,000 active; S. cerevisiae BB579 growth, OD615, 48 h; inhibition, % at 10 µM; AID 804;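 active = inhibition above a set limit, 3 SD over the mean compound inhibition, cut at about 44% in these data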
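Test system: S. cerevisiae DeaD strain BB579 yeast; Medium: restrictive CSMM-D medium; Compound: one dose, 10 µM compound with 0.25% DMSO; Incubation: 4 h cell preincubation, 48 h compound exposure, 30 °C humidified; Signal: OD at 615 nm; Benchmarks: amphotericin B at 10 µg/mL as positive control.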
Yeast life ext – yeast lifespan extension; S. cerevisiae growth with nicotinamide, OD615; deaD strain in restrictive glucose medium; inhibition of the nicotinamide effect, % at 10 µM; 0.68% of 130,000 active;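 active = inhibition above a set limit, placed 3 SD over the median of all compounds, cut at about 26% in these data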;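 also: 0% = nicotinamide-treated wells and 100% = cells grown without nicotinamide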
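Test system: DeaD-strain S. cerevisiae / Buffer or medium: restrictive glucose medium / Also added: nicotinamide 1.5 mM / Doses: one concentration, 10 µM, DMSO 0.25% / Schedule: 48 h at 30 °C / Signal: OD615 measurement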
INS promoter inh – TRM-6 insulin promoter activity inhibition; 0.9% of 130,000 active; TRM-6 cells, insulin promoter-eGFP reporter, imaging; reporter expression induced with tamoxifen; inhibition, % at 2 µM;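 active = inhibition above the mean plus 3 SD, with well images judged a real hit on visual review, cut at about 60% in these data, passing the limit was not always enough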
Measles CPE – protection of cells from measles virus; Measles virus-infected cells, CPE protection, absorbance; protection (pct of control), % at 4 µM; 1.5% of 140,000 active; AID 841; in the data active = protection mostly above about 24%, no sharp cut-off; inactive = mostly below about 26%
Starred values were filed as active, the others as inactive; i = inactive; x = not tested or not shown. Rows were chosen to be rich in hits. Some 4% of all compounds tested hit in one or more screens of this group.

SMILES | MDM2 E3 inh | RAM inhibit | Yeast growth inh | Yeast life ext | INS promoter inh | Measles CPE
Clc1ccc2c(N/N=C/c3cccc(Br)c3)ccnc2c1 | -7 | 4 | -13 | -7 | 73* | 1
COc1cc(/C=N/NC(=O)CN2CCCCC2)ccc1OCc1ccccc1 | -3 | 0 | 3 | -5 | -35 | 34*
CSc1nc(-c2ccc(Cl)cc2Cl)[nH]c(=O)c1C#N | -10 | 5 | -45 | 0 | 79* | 55*
CC(=O)NC(=S)Nc1ccc(NC(=O)COc2ccc(C(C)C)cc2)cc1 | -3 | 3 | -20 | 3 | 75* | 4
COc1ccc(C(=O)COc2ccccc2C(=O)Nc2ccccc2)cc1 | x | 2 | x | x | x | x
CC1=CS/C(=C(/C#N)C(=O)N2CCCCC2)N1c1ccccc1 | 2 | 1 | -5 | -5 | x | 33*
COc1ccc(S(=O)(=O)NC(C(C)C)C(C)C)cc1OC | -15 | 2 | -34 | 6 | -21 | 9
Cc1ccccc1/C=C1\SC(=S)N(/N=C/c2cc([N+](=O)[O-])ccc2O)C1=O | 10 | 1 | x | x | 20 | x
CCc1ccc(N/C(SCc2ccccc2C)=C(/C#N)C(=O)NCc2ccco2)cc1 | 6 | 11* | -39 | -20 | 14 | 9
O=C(NC1=NCCS1)C1Cc2ccccc2CN1C(=O)c1ccccc1 (stereo not given) | -10 | 0 | -41 | -4 | 0 | 29*
CCn1c(SCc2nnc(-c3ccccc3)o2)nnc1-c1ccc(S(=O)(=O)N2CCCC2)cc1 | -11 | 1 | -10 | -4 | -33 | 55*
O=C(c1ccco1)N1CCN(CCCCOc2cccc3ccccc23)CC1 | -4 | 0 | -17 | -2 | -50 | 27*
Cc1ccc(S(=O)(=O)n2c3ccc(Cl)cc3c3nc(C)sc32)cc1 | x | 5 | -20 | -8 | 80* | 17
CC(O)CNCc1ccccc1C(F)(F)F (stereo not given) | -3 | 2 | x | x | x | x
COc1ccc(OCCC(=O)OCC(=O)NCc2ccc(F)cc2)cc1 | -8 | 3 | x | x | x | x
Cc1ccc2occ(C(c3nnnn3Cc3ccccc3)N3CCOCC3)c(=O)c2c1 (stereo not given) | -8 | 2 | -42 | 26* | -34 | 4
Cc1ccc(C2=[N+]([O-])C3(CCCCC/C3=N\O)N(O)C2(C)C)o1 (stereo not given) | -3 | 1 | -23 | -1 | -70 | 32
Cc1cccc(C(=O)Oc2csc(=S)n2C(=O)c2cccc(C)c2)c1 | x | -1 | 44* | x | -27 | 7
C/C(=N\NC(=S)NCc1ccccc1)c1ccc2c(c1)OCCO2 | 5 | 1 | x | x | x | x
CCOC(=O)[C@H](CCc1ccccc1)N[C@@H](C)C(=O)N1CCC[C@H]1C(=O)O | x | 0 | -35 | 6 | 67* | 32
CC1CCCCC1NS(=O)(=O)c1ccc(S(=O)(=O)NCc2ccncc2)cc1 (stereo not given) | -34 | 1 | 4 | -12 | x | 39*
Cc1c(Cl)c([N+](=O)[O-])nn1CCCC(=O)Nc1c(C)n(C)n(-c2ccccc2)c1=O | -18 | 1 | x | x | 33 | x
Cc1ccc(OCc2ccc(C(=O)NN)o2)cc1C | -10 | x | x | x | x | x
CC(=O)Nc1ccc(NC(=O)C(Cc2ccccc2)NC(=O)C2CCCCC2)cc1 (stereo not given) | 2 | 2 | -32 | -3 | 64* | 9
O=C(c1ccc2ccccc2c1)C1CCCN(S(=O)(=O)c2cccnc2)C1 (stereo not given) | -13 | 3 | x | x | x | x
SMILES | MDM2 E3 inh | RAM inhibit | Yeast growth inh | Yeast life ext | INS promoter inh | Measles CPE
CCN1CN(Cc2ccco2)CNC1=S | -3 | 1 | -12 | 4 | 45 | 13
CCOC(=O)N1CCN(C(=O)/C=C/c2cccc([N+](=O)[O-])c2)CC1 | -11 | -1 | x | x | 0 | x
CC(Cl)C(=O)NC(=O)NC12CC3CC(CC(C3)C1)C2 (stereo not given) | -17 | 1 | -19 | 22 | x | 23
CCOc1ccc(OCc2ccc(C(=O)Nc3ccc(Cl)cn3)o2)cc1 | -3 | 4 | -9 | -19 | -14 | 4
CCOC(=O)Cc1csc(NC(=O)CSc2cc(Cl)ccc2Cl)n1 | -3 | 4 | -5 | 6 | 11 | 29*
CN(C)S(=O)(=O)c1ccc(NC(=O)N2CCN(c3ccccc3)CC2)cc1 | -3 | 3 | -38 | -10 | x | 40*
CCCCn1ccnc1C(=O)c1cc(S(=O)(=O)N2CCOCC2)ccc1C | -4 | 1 | -33 | -3 | -89 | 0
COc1ccc(-c2noc(CN3C(=O)c4ccccc4C3=O)n2)cc1 | -8 | 2 | -46 | -2 | -6 | 37*
CCOc1cccc(C(=O)NCc2ccccc2)c1 | -15 | 1 | x | x | 20 | x
CCCC/C(O)=C1\C(=O)CCCC1=NCCc1c(C)[nH]c2ccccc12 | -6 | x | x | x | x | x
CSc1nsc2nc(=O)c(/C=C3\C(C)=Nc4ccc(C)cc43)c(N)n12 | -7 | 9.3* | x | x | -7 | x
Cn1nnnc1SCCNCC#Cc1ccccc1 | -15 | 1 | -14 | 114* | 9 | 4
CCN(CC)C1CCCCC1NS(=O)(=O)c1ccc(Cl)cc1 (stereo not given) | -13 | 1 | 9 | -15 | x | 10
O=[N+]([O-])c1cc(CN2CCN(c3cccc(C(F)(F)F)c3)CC2)c2cccnc2c1O | -16 | -1 | x | x | i | x
CC(C)C(c1nnnn1C1CCCC1)N1CCc2ccccc21 (stereo not given) | 1 | 1 | -56 | -5 | x | 2
CC(=O)Nc1ccc(S(=O)(=O)NCC(=O)OCC(=O)N2CCCc3ccccc32)cc1 | -8 | 2 | -29 | 3 | -31 | 5
COc1ccc(C(=O)OCCOc2ccccc2C(C)=O)c(O)c1 | -1 | 11* | x | x | 22 | x
COC(=O)c1c(C)c2c(C)cc3ccccn3c-2c1C(=O)OC | 0 | 0 | 1 | -18 | -9 | 6
Cc1ccccc1CSCCNS(C)(=O)=O | -27 | 1 | -8 | -7 | -60 | 5
CCOC(=O)CSc1n[nH]c(NC(=O)c2ccccc2)n1 | -24 | 2 | -1 | -7 | 18 | 53*
Cc1sc(N/N=C/c2cccnc2)nc1-c1ccccc1 | -1 | 0 | -34 | -17 | x | 83*
COc1cc(/C=C2\SC(=S)N(CC(=O)Nc3ccccn3)C2=O)cc(OC)c1OC | -15 | 6 | -38 | -4 | x | 8
CCn1c(SCc2ccccc2)nnc1-c1ccc(S(=O)(=O)N2CCCCC2)cc1 | -9 | 4 | -30 | 2 | x | 10
